Laboratory results as given in ChEMBL document CHEMBL1142437, “Constrained analogues of procaine as novel small molecule inhibitors of DNA methyltransferase-1” (J Med Chem, 2008).
Active and inactive are the calls of the source. The rule behind the calls is not given here.

What was measured:
[1] = target: DNA (cytosine-5)-methyltransferase 1 (Homo sapiens) (UniProt P26358); experiment: Inhibition of human recombinant DNMT1 expressed in Sf9 cells
[2] = tested on: HL-60; experiment: Induction of chromosomal satellite repeats demethylation in human HL60 cells at 0.5 mM after 72 hrs; format: functional, cell-based
Procedure, shortened: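 HL60 human myeloid leukemia cells exposed 72 h to 0.5 mM drug in DMSO, DMSO (1%) as control. Methylation of chromosomal satellite repeats (C1S2) assessed by COBRA assay on genomic DNA.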

DNA (cytosine-5)-methyltransferase 1 (Homo sapiens), sequence (P26358 whole entry): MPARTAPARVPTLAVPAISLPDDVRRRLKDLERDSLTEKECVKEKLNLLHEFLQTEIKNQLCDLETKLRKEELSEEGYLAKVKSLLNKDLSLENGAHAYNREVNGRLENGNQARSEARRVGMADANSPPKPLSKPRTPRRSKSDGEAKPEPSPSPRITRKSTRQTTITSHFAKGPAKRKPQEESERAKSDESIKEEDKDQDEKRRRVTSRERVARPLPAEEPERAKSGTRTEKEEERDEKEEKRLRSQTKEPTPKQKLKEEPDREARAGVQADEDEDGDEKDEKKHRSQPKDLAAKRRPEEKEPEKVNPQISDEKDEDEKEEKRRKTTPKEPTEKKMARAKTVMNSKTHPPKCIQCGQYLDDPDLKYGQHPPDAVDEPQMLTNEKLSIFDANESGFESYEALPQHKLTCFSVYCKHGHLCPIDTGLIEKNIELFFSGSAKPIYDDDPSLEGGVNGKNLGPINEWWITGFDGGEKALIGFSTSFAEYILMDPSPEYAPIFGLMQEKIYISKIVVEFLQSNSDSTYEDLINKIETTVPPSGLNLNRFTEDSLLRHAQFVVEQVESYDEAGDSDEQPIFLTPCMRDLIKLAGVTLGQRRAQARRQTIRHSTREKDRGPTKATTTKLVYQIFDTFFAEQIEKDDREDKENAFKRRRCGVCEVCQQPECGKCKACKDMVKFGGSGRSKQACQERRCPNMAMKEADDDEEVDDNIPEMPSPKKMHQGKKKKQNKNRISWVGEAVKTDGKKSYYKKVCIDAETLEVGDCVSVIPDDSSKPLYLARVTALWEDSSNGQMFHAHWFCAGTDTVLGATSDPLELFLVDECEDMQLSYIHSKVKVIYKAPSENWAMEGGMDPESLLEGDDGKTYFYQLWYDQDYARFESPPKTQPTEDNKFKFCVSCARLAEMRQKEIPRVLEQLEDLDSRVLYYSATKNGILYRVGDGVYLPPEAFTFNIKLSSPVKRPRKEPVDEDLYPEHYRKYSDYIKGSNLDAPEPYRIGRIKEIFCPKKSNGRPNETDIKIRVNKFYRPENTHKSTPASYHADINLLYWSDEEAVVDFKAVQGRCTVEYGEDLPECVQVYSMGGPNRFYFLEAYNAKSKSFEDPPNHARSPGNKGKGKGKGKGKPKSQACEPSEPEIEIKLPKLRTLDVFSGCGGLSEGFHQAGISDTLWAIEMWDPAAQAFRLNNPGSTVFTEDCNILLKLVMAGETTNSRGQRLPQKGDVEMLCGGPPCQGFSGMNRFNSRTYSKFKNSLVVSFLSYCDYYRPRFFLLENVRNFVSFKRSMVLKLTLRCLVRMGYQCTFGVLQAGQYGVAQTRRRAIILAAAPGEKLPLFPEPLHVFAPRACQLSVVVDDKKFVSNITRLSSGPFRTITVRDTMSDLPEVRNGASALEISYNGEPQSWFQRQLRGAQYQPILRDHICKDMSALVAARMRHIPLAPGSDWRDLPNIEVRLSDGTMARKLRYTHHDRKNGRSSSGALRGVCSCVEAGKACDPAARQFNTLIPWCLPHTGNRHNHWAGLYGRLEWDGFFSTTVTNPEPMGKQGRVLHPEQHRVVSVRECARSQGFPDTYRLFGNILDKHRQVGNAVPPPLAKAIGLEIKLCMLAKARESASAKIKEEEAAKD

Activity [1]	Structure (SMILES)	Activity [2]
Active	CCN(CC)C[C@H]1CN=C(c2ccc([N+](=O)[O-])cc2)O1	
Active	O=[N+]([O-])c1ccc(C2=N[C@H](CN3CCCC3)CO2)cc1	
	CCN(CC)CCOC(=O)c1ccc(N)cc1	Active
Active	O=[N+]([O-])c1ccc(C2=NC[C@H](CN3CCCC3)O2)cc1	Active
Active	CCN(CC)C[C@@H]1CN=C(c2ccc([N+](=O)[O-])cc2)O1	
Active	O=[N+]([O-])c1ccc(C2=N[C@@H](CN3CCCC3)CO2)cc1	
Active	CCN(CC)C[C@@H]1COC(c2ccc([N+](=O)[O-])cc2)=N1	
Active	CCN(CC)C[C@H]1COC(c2ccc([N+](=O)[O-])cc2)=N1	
